Experimental data from different studies.
Route: oral

Structure (SMILES) | host | medium | dose | bioavailability
COc1ccc2c(c1OCc1ccccc1)C[C@@H](C(=O)O)N(C(=O)C(c1ccccc1)c1ccccc1)C2 | male beagle dog | plasma | 3 mg/kg | 39%
N#C[C@@]1(c2ccc3c(N)ncnn23)O[C@H](CO)[C@@H](O)[C@H]1O | dog | plasma | 5 mg/kg | 92%
C=CC(=O)Nc1cc(Nc2nccc(Nc3cc(Cl)c(F)cc3C(C)(C)O)n2)c(OC)cc1N1CC[C@@H](N(C)C)C1 | beagle dog | plasma | 1 mg/kg | 48.8%
Cc1cc(Nc2ccc(S(F)(F)(F)(F)F)cc2)n2nc(C(C)(F)F)nc2n1 | male beagle dog | plasma | – | ~20%
CC#Cc1cncc(-c2ccc3c(c2)[C@@]2(N=C(C)C(N)=N2)[C@]2(CC[C@H](OC)CC2)C3)c1 | male beagle dog | plasma | 3 µmol/kg | 80%
C#Cc1cnc2nc(O)n(C(CC)CC)c2n1 | male beagle dog | plasma | 1 mg/kg | > 90%
O=C(NCCN1CCCC1)c1cc(-c2ccc(CN3CCOCC3)cc2)nc2ccc(F)cc12 | male beagle dog | blood | 3 mg/kg | 46%
Oc1c(-n2ccnn2)cnn1-c1cc(N2CCOCC2)ncn1 | female dog | plasma | 1.5 mg/kg | 71%
Fc1ccc(Nc2n[nH]c3cccnc23)cc1Cl | dog | plasma | – | 36%
